Assay outcomes: PubChem, Johns Hopkins Ion Channel Center
Rows were chosen to be rich in hits. Some 3.1% of all compounds tested hit in one or more screens of this group.
KCNQ1 act – potentiators or activators of human KCNQ1 potassium channel. P51787. CHO-K1 KCNQ1, thallium flux FluxOR fluorescence; hits give high values. B-score at 10 µM. 0.35% of 310,000 active;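 active means fluorescence ratio B-score, a plate-corrected score, at least three library SD, with initial intensity B-score within 5 SD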
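Doses: Single concentration per compound, DMSO matched to controls | Test system: KCNQ1-transfected CHO-K1 cells | Timing: 90 min dye loading and 20 min compound exposure, both at room temperature | Measured by: Kinetic FluxOR thallium fluorescence, 10-s 1-Hz baseline, 110-s post-stimulus read | Medium: Assay buffer with matched DMSO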
KCNK3 block – human KCNK3 channel inhibition, primary screen; O14649; AID 602410; CHO-KCNK3 thallium flux, FluxOR fluorescence; hits give low values; B-score at 10 µM; 0.84% of 340,000 active;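 active means B-score under library mean minus 4 SD, starting fluorescence ratio at most library mean plus 5 SD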;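 further: more negative B-score means stronger inhibition of thallium flux through KCNK3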
Target sequence (O14649 whole entry, looked up): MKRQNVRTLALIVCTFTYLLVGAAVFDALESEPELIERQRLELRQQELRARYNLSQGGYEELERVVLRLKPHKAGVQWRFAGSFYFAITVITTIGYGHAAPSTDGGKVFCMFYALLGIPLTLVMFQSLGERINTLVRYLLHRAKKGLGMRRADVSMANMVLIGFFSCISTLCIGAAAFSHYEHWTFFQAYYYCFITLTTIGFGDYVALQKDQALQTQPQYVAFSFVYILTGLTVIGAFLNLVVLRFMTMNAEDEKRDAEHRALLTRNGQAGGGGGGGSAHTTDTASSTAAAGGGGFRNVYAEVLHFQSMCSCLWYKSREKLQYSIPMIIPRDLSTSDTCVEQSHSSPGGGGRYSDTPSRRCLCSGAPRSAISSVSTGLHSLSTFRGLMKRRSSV
KCNQ1 block – human KCNQ1 channel inhibition. B-score at 10 µM. 1.3% of 310,000 active. CHO-K1 KCNQ1, FluxOR thallium flux fluorescence; hits give high values;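 active means compounds whose thallium flux B-score, printed positive for inhibition, exceeds three library SD while starting fluorescence stays within three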;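 further: channel opened by potassium depolarization with thallium stimulus after 20 min compound exposure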
hERG protect – compounds protecting human hERG from proarrhythmic drug block; CHO-hERG, FluxOR thallium flux, dofetilide IC70 present; activation (rescue from dofetilide block), less the hit threshold, % at 10 µM; 0.51% of 310,000 active;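 active means activation above the mean of controls blocked by dofetilide plus 5 SD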;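 further: thallium influx through hERG after potassium depolarization seen as dye fluorescence rise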
KCNK9 block – inhibitors of human KCNK9 two-pore domain potassium channel; Q9NPC2; HEK293 KCNK9, FluxOR thallium flux fluorescence; hits give low values; B-score at 10 µM; 1.2% of 310,000 active;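 active means ratio B-score over 3 SD below the library mean, with starting fluorescence within 5 SD of its mean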;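 further: negative B-score means less thallium flux so channel inhibition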
Target sequence (Q9NPC2 whole entry, looked up, the tested form may be a part): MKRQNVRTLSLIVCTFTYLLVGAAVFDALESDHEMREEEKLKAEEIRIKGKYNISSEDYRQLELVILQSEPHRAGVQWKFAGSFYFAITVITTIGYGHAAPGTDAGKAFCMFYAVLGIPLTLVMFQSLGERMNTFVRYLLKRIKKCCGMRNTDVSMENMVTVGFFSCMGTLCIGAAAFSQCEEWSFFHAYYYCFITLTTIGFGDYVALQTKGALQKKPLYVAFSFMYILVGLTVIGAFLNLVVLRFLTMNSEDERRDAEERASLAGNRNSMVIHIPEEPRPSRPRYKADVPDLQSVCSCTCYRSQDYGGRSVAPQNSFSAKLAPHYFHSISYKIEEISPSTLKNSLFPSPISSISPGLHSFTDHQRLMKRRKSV
KCNQ1 inh valid – human KCNQ1 channel inhibition, validation assay. shares compounds with KCNQ1 block. KCNQ1 cell line, FluxOR thallium flux fluorescence. inhibition, % at 10 µM. 93% of 1,600 active. AID 588353;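 active means primary screen active, with duplicate mean exceeding buffer control mean plus 3 SD of buffer wells, cut at about 28% in these data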
CHO Tl flux – activity in parental CHO cells lacking KCNQ1. fluorescence ratio (Tl flux) at 10 µM. 21% of 1,600 active. shares compounds with KCNQ1 block. parental CHO-K1, FluxOR thallium flux fluorescence ratio; hits give low values; zero means no signal rise above baseline;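 active means mean of duplicate thallium-flux fluorescence ratios in parental host cells more than 5 SD below the buffer control mean, cut at about 0.38 in these data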;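 further: ratio is peak minus minimum fluorescence divided by baseline fluorescence; actives read low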
KCNQ1 ephys val – human KCNQ1 inhibition validated by electrophysiology; AID 624120; calls only at 10 µM; 20% of 490 active; KCNQ1-CHO cells, automated patch clamp current; shares compounds with KCNQ1 block;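 active means KCNQ1 current drop exceeding 3 SD of negative control wells, seen in both duplicate runs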;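 further: steady state current during a 2 s step from -80 to +40 mV; negative values mean current inhibition and positive values mean potentiation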
KCNQ2 inh – rat KCNQ2 inhibition in KCNQ1 inhibitor specificity screen; shares compounds with KCNQ1 block; KCNQ2 cells, FluxOR thallium flux fluorescence; inhibition, % at 10 µM; 71% of 1,600 active;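 active means mean percent inhibition of the KCNQ2 thallium signal more than 5 SD above the buffer-only control wells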;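 further: KCNQ2 expressed in CHO cells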
KCNQ1-KCNE1 inh – selectivity of KCNQ1 inhibitors: inhibition of human KCNQ1/KCNE1 channel; shares compounds with KCNQ1 block; KCNQ1/KCNE1 cells, FluxOR thallium flux fluorescence; inhibition, % at 10 µM; 77% of 1,600 active;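 active means mean percent inhibition of duplicate wells above the buffer-only control mean plus 3 SD of those controls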
A number is an active result; - = inactive; . = no result shown; + = active, no number.

SMILES | KCNQ1 act | KCNK3 block | KCNQ1 block | hERG protect | KCNK9 block | KCNQ1 inh valid | CHO Tl flux | KCNQ2 inh | KCNQ1-KCNE1 inh | others
CCOC(=O)c1cn[nH]c1NC(=S)Nc1ccc(Cl)cc1 | - | - | 13 | - | - | 78 | - | 76% | 54%
CCCCCC(=O)Nc1cccc(C2=NOC3(C2)C[C@@H](C(N)=O)N(C(=O)c2ccc(Cl)cc2)C3)c1 (some centres not stated) | - | - | - | - | - | . | . | . | .
O=C(CSc1nnc(NC(=O)c2cccc(Cl)c2)s1)NCC1CCCO1 (configuration not stated) | - | - | - | - | - | . | . | . | .
CCC(Sc1nc2ncccc2[nH]1)C(=O)N1CCOCC1 (configuration not stated) | - | - | - | - | - | . | . | . | .
COc1ccc(C(=O)c2sc3nc(C)cc(-c4cccs4)c3c2N)cc1OC | - | - | 7 | - | - | 199.0 | 0.198 | - | -
COc1ccc(NC(=O)c2ccccc2NC(=O)c2ccccc2C(=O)O)c(OC)c1 | - | - | - | - | - | . | . | . | .
CCCc1cc(C(=O)Nc2ccc(C(=O)c3ccc(F)cc3)cc2)n(C)n1 | - | -12.1 | 6 | - | - | + | - | 137.3% | +
COc1ccccc1C(=O)N1CCN(c2cccc(C(F)(F)F)c2)CC1 | - | - | - | - | - | . | . | . | .
CCOC(=O)C1CCN(C2=C(NS(=O)(=O)c3ccc(Cl)cc3)C(=O)c3ccccc3C2=O)CC1 | - | - | 6 | - | - | 124 | 0.32 | 135% | 182%
COc1ccc2noc3c2c1C(=O)c1ccccc1-3 | - | - | 23 | - | - | + | 0.0045 | - | -
CCOc1ccc(NC(=O)CN(c2cc(C)cc(C)c2)S(=O)(=O)c2c(C)noc2C)cc1 | - | - | - | - | - | . | . | . | .
CCCN1CCc2c(sc(NC(=O)c3ccc(S(=O)(=O)N(C)c4ccccc4)cc3)c2C(N)=O)C1 | - | - | - | - | - | . | . | . | .
c1cnc(Sc2ccc3nnnn3n2)nc1 | - | - | - | - | - | . | . | . | .
CNC(=O)NC(=O)CSc1nc2sccc2c(=O)n1-c1ccccc1 | - | - | - | - | - | . | . | . | .
CCN(C(=O)CCN1C(=O)S/C(=C\c2ccccc2)C1=O)C1CCS(=O)(=O)C1 (configuration not stated) | - | - | - | - | - | . | . | . | .
CC(C)(C)c1ccc(NC(=O)COc2ccc(-n3ccnc3)cc2)cc1 | - | - | 7 | - | - | 130 | - | 74% | 40%
O=c1c(-c2nnc(SCc3ccc(Cl)c(Cl)c3)o2)cccn1Cc1ccccc1 | - | - | - | - | - | . | . | . | .
COc1ccccc1NC(=O)CN1CCC(n2c(C)nc3cc(F)ccc32)CC1 | - | - | 8 | - | - | 116.5 | - | 96.7% | 98.0% | KCNQ1 ephys val=-
O=C1N=C(C=c2ccc(=Cc3[nH]c(=O)[nH]c3O)cc2)C(=O)N1 | - | . | - | - | - | . | . | . | .
CCNC(=O)N(C)C[C@H]1N[C@@](CC)(C(=O)OC)[C@H]2C(=O)N(C)C(=O)[C@@H]12 | . | - | . | . | . | . | . | . | .
CCn1cc(CCC(=O)NCCc2ccccc2)c2ccccc21 | - | - | - | - | - | . | . | . | .
Cc1cc(OCC(=O)Nc2ccccc2N2CCCCC2)ccc1C(C)C | - | - | - | - | - | . | . | . | .
Cc1c(C(=O)Nc2ccc3c(c2)OCCO3)sc2ncnc(N3CCCCC3C)c12 (configuration not stated) | - | - | - | - | - | . | . | . | .
CCCSc1nsc(NC(=O)Nc2ccc(F)cc2F)n1 | - | - | 11 | - | - | 58 | - | - | -
CC(C)NC(=O)c1sc2nc(-c3cccs3)cc(-c3cccs3)c2c1N | - | . | 6 | - | - | 198.0 | 0.281 | - | -
SMILES | KCNQ1 act | KCNK3 block | KCNQ1 block | hERG protect | KCNK9 block | KCNQ1 inh valid | CHO Tl flux | KCNQ2 inh | KCNQ1-KCNE1 inh | others
Cc1ccc(O)c(-c2cc(C(F)(F)C(F)F)[nH]n2)c1 | - | - | 6 | - | - | 93 | - | 105% | 129% | KCNQ1 ephys val=+
COC(=O)c1cc(NC(=S)Nc2cc(Cl)cc(Cl)c2)cc(C(=O)OC)c1 | - | - | 8 | - | - | 66 | - | 59% | -
CC(C)(C)n1nnnc1C(c1ccccc1F)N1CCN(C2CCCC2)CC1 (configuration not stated) | - | - | - | - | - | . | . | . | .
CC1(C)Cc2c(cnn2-c2ccc(F)cc2)C(NC(=O)C2CCC2)C1 (configuration not stated) | - | - | 8 | - | - | 103 | - | 70% | 112% | KCNQ1 ephys val=+
Cc1cccn2c(=O)c3cc(C(=O)NCc4ccco4)c(=N)n(C4CCCCC4)c3nc12 | - | - | - | - | - | . | . | . | .
COc1ccc(NC(=S)Nc2cccc(Cl)c2)cc1OC | - | - | 13 | - | - | 32 | - | - | -
Cn1cc(S(=O)(=O)Nc2ccc(F)c(Cl)c2)c(=O)n(C)c1=O | - | - | - | - | - | . | . | . | .
COC(=O)c1ccc(COc2ccccc2/C=C(\C#N)C(=O)Nc2ccccc2C)cc1 | - | - | - | - | - | . | . | . | .
CCOC(=O)c1c(NC(=O)CSc2nc3cc(Cl)ccc3c(=O)n2Cc2ccco2)sc(C(=O)N(C)C)c1C | - | - | - | - | - | . | . | . | .
Clc1ccc(Cc2ccccn2)cc1 | . | - | . | . | . | . | . | . | .
FC(F)Sc1ccc(NC(=S)NCc2ccccc2)cc1 | - | - | 8 | - | - | 58 | - | 93% | -
COc1ccc(CN2CCN(c3ncnc4scc(-c5ccc(F)cc5)c34)CC2)cc1 | - | - | - | - | - | . | . | . | .
Cc1ccc(S(=O)(=O)N2CCc3ccccc3C2CN2C(=O)c3ccccc3C2=O)cc1 (configuration not stated) | - | - | - | - | - | . | . | . | .
COCCN(C(=S)Nc1ccc(C)cc1)C(C)c1cccnc1 (configuration not stated) | - | - | - | - | - | . | . | . | .
COc1ccc(F)cc1CN1CCN(c2ncnc3scc(-c4ccccc4)c23)CC1 | - | - | 7 | - | - | 117.0 | - | 113.7% | 153.0% | KCNQ1 ephys val=-
Cc1cc(C)cc(NC(=O)C2CCN(S(=O)(=O)c3ccc4c(c3)NC(=O)C(C)S4)CC2)c1 (configuration not stated) | - | - | 7 | - | - | 116 | - | 98% | 131% | KCNQ1 ephys val=-
CCCCCc1nnc(NC(=O)Cn2cnc3ccccc3c2=O)s1 | - | - | - | - | - | . | . | . | .
CCOc1cc(CNn2cnnc2)cc(Cl)c1OCC(=O)NC(C)(C)C | - | - | - | - | - | . | . | . | .
Nc1cc(=O)[nH]c(SCC(=O)N2CCC(Cc3ccccc3)CC2)n1 | . | - | . | . | . | . | . | . | .
O=S(=O)(Nc1c(O)ccc2ccccc12)c1ccccc1 | - | - | 11 | - | - | 56 | - | - | 90%
